Experimental data of several laboratories.
Protocols differ between the studies behind these lines.
Read-out: cell growth or viability

With `O=C1Nc2ccccc2CCCc2ccccc21` the IC50 was 190 µM (L6).
The GI50 of `COc1cc2c(cc1OS(N)(=O)=O)CCN(Cc1cc(Cl)c(OC)c(OC)c1)C2` is reported as 0.019 µM (CNSSF-539; SRB).
The IC50 of `Nc1nc(Cl)nc2c1ncn2[C@H]1C[C@H](O)[C@@H](CO)O1` is reported as > 1 µM (GISTT1; resazurin; 72 h).
With `CC(=O)Nc1cccc(-n2c(=O)n(C3CC3)c(=O)c3c(Nc4ccc(I)cc4F)n(C)c(=O)c(C)c32)c1` the viability was 99.6% (SW1417; resazurin; 780 pM; 72 h).
`COc1cc(CN2CCc3cc(O)ccc3C2)cc(OC)c1OC` gave a GI50 of 0.036 µM (CNSSF-539; SRB).
The IC50 of `CC(C)C[C@H](NC(=O)[C@H](Cc1ccccc1)NC(=O)c1cnccn1)B(O)O` is reported as 0.006 µM (GISTT1; 72 h).
For `N#Cc1ccc2c(c1)CCC(=O)c1ccccc1NC2=O`, the IC50 was 150 µM (L6).
For `CCOC(=O)n1ccn(C)c1=S`, the IC50 was < 0.07 µM (GISTT1; resazurin; 72 h).
`O=C1Nc2cc(F)cc(F)c2C(=O)CCc2ccccc21` gave an IC50 of 86 µM (L6).
For `O=c1ncccn1[C@@H]1O[C@H](CO)[C@@H](O)[C@H]1O`, the IC20 was 75 µM (MEC1; 48 h).
With `COc1cc2c(cc1O)CCN(Cc1cc(Br)c(OC)c(OC)c1)C2` the GI50 was 0.177 µM (CNSSF-539; SRB).
`N#Cc1ccc2c(c1)C(=O)CCc1ccccc1C(=O)N2` gave an IC50 of 160 µM (L6).
